The list is not random: actives were taken first. Their share in the collection is about 1.6%.
Rev-RRE block: HIV-1 Rev-RRE binding inhibitors, primary screen, biochemical, FRET, protein-RNA interaction | P05866 | Rev peptide-RRE RNA binding | inhibition, % at 8 µM | actives 0.79% (n = 97,000) | AID 704, 2007;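 active means inhibition above the screen-wide mean plus 3 SD, cut at about 35% in these data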;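 further: 0% = median DMSO wells and 100% = median Neomycin B control wells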
Target sequence (P05866 whole entry, looked up): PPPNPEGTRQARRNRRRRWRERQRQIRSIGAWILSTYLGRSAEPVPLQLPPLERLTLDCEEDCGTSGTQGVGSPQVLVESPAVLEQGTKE
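assay system = Cy5-tagged RRE RNA duplex with fluorescein-tagged Rev peptide | incubation = 5 + 15 min at 25 °C | also added = labelled Rev peptide | measure = % inhibition of FRET ratio versus controls | benchmarks = DMSO wells as 0% and neomycin B wells as 100% inhibition | measured by = FRET fluorescence readout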
GALR2 agonist: GALR2 receptor agonists, primary screen, cell-based; activation, % (concentration not given with the values); GALR2-expressing cells, agonist activation read-out; AID 803, 2007; actives 0.48% (n = 140,000); Galanin receptor type 2 (Homo sapiens), O43603; in the data active means activation above about 5%, passing the limit was not always enough;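 further: 0% = vehicle buffer wells and 100% = reference agonist at full effect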
Target sequence (O43603 whole entry, looked up): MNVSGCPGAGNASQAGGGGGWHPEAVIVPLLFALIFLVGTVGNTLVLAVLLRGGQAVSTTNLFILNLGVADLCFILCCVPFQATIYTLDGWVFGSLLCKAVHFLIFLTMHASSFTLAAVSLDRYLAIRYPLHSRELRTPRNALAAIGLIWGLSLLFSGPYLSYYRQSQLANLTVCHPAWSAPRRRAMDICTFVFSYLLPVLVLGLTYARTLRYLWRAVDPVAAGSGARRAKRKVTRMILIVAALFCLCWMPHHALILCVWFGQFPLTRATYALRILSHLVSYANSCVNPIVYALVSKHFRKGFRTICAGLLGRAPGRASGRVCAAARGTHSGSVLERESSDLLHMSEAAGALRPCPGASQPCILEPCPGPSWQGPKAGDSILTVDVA
GALR2 antag: GALR2 antagonists in receptor-expressing cells, primary screen; inhibition, % at 4 µM; actives 0.39% (n = 140,000); Galanin receptor type 2 (Homo sapiens), O43603; antagonist mode; in the data active means inhibition above about 27%;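 further: cells stimulated with galanin 1-16 at roughly its EC80; 0% = agonist challenge control and 100% = basal control without agonist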
S1P2 antag: human S1P2 receptor antagonists, primary screen, cell-based; Sphingosine 1-phosphate receptor 2 (Homo sapiens), O95136; cell-based S1P2 antagonist assay, inhibition at 5 uM; inhibition, % at 5 µM; actives 0.21% (n = 97,000); AID 736, 2007; in the data active means inhibition above about 45%;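 further: CRE beta-lactamase reporter cells expressing human S1P2 stimulated with S1P; 0% = agonist at EC80 alone and 100% = agonist plus reference antagonist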
S1P2 agonist: S1P2 receptor agonists, primary screen, cell-based; S1P2-expressing cell line, agonist reporter read-out; activation, % at 4.5 µM; actives 0.46% (n = 97,000); in the data active means activation above about 16%;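 further: 0% = vehicle low control and 100% = maximal reference agonist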
GALR2 ag confirm: GALR2 agonists, retest of hits, confirmation, cell-based. shares compounds with GALR2 agonist. actives 10% (n = 460). GALR2-expressing cells, agonist activation. activation, % at 5.6 µM. AID 864, 2007; in the data active means activation above about 8.4%;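 further: 0% = buffer-only vehicle wells and 100% = full reference agonist response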
BLA activ ctr: activators of NFAT-driven beta-lactamase reporter, confirmation, counter-screen for GALR2 agonist project, CHO NFAT-bla cells, FRET readout. actives 10% (n = 460). AID 865, 2007. beta-lactamase FRET activation. activation, % at 5.6 µM. shares compounds with GALR2 agonist;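 active means activation above the screen-wide mean activation plus 3 SD, cut at about 8% in these data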;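 further: 0% = DMSO with PBS wells and 100% = thapsigargin positive control wells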
* hit, by the source's call; ! = not active in a repeat.

Screening Cc1cc(C(C#N)c2cccc(Cl)c2)n2ncnc2n1 (stereo unspecified) returned Rev-RRE block 0, GALR2 agonist -2, GALR2 antag 6, S1P2 antag 14 and S1P2 agonist -9.
`CCOc1cccc(SCc2noc(C(=O)NCCOC)c2C(=O)O)c1` gave Rev-RRE block 3, GALR2 agonist 59*, GALR2 antag -3, S1P2 antag 8, S1P2 agonist -9, GALR2 ag confirm 0 and BLA activ ctr 1.
Screening c1ccc2[nH]c(-c3ccnc4ccccc34)nc2c1 returned Rev-RRE block 13, GALR2 agonist 12*!, GALR2 antag 15, S1P2 antag -28, S1P2 agonist 1, GALR2 ag confirm -2 and BLA activ ctr -5.
COc1ccccc1/C=C1\SC(=S)N(Nc2nc(C)cc(C)n2)C1=O was read as Rev-RRE block 5, GALR2 agonist -3, GALR2 antag -2, S1P2 antag -3 and S1P2 agonist -12.
Cc1ccc(C2C(C#N)=C(N)SC(N)=C2C#N)c(C)c1 was read as GALR2 agonist -1 and GALR2 antag 1.
`COC(=O)c1ccc(N2CCCCC2)c(NS(=O)(=O)c2ccc(C)cc2)c1` gave Rev-RRE block 13, GALR2 agonist 18*, GALR2 antag 0, S1P2 antag 0, S1P2 agonist -3, GALR2 ag confirm 0 and BLA activ ctr 0.
Screening CCOc1ccc(NCc2nnc(SCc3ccc(Cl)cc3)n2-c2ccccc2)cc1 returned GALR2 agonist -3 and GALR2 antag 7.
COC(=O)CSc1nc2cc(C)ccc2cc1C#N was read as Rev-RRE block 12, GALR2 agonist -1, GALR2 antag 8, S1P2 antag 2 and S1P2 agonist -6.
For O=C(O)CN1C(=O)C2(OCCCO2)c2ccccc21 the results were Rev-RRE block 6, GALR2 agonist 8, GALR2 antag -4, S1P2 antag -20, S1P2 agonist -3, GALR2 ag confirm 0 and BLA activ ctr -2.
`Cn1c(N/N=C/c2cc3ccccc3nc2Cl)nc2ccccc21` gave GALR2 agonist -1 and GALR2 antag 16.
Screening COCCN(C(=O)CN1CCN(S(=O)(=O)c2ccc(F)cc2)CC1)c1c(N)n(Cc2ccccc2)c(=O)[nH]c1=O returned GALR2 agonist -1 and GALR2 antag 15.
CC(NC1CCCC1)C(=O)Nc1ccccc1-c1ccccc1 (stereo unspecified) was read as Rev-RRE block 1, GALR2 agonist 12*, GALR2 antag 9, S1P2 antag -10, S1P2 agonist -9, GALR2 ag confirm -1 and BLA activ ctr -1.
`CCN(CC)CCNC(=O)c1ccc(N2CCCCC2)c(NS(=O)(=O)c2ccc(C)cc2)c1` gave Rev-RRE block 14, GALR2 agonist 19*, GALR2 antag -10, S1P2 antag 14, S1P2 agonist -4, GALR2 ag confirm 0 and BLA activ ctr -1.
For CCOC(=O)c1cc2c(=O)n3ccccc3nc2n(CC2CCCO2)c1=NC(C)=O (stereo unspecified) the results were Rev-RRE block 7, GALR2 agonist 24*, GALR2 antag -20, S1P2 antag -46 and S1P2 agonist 26*.
`CC(=O)c1nn(-c2ccccc2)cc1C(=O)c1ccc(Br)cc1` gave GALR2 agonist 9.4*, GALR2 antag -4, GALR2 ag confirm 6 and BLA activ ctr 1.
C/C(=N\NC(=O)COc1ccc(C(C)(C)C)cc1)c1ccc(N2CCOCC2)cc1 was read as GALR2 agonist 0 and GALR2 antag 6.
Screening Nc1c(C(=O)Nc2ccc(S(=O)(=O)N3CCCC3)cc2)sc2nc3ccc(OC(F)(F)F)cc3cc12 returned GALR2 agonist 18*, GALR2 antag 6, GALR2 ag confirm 7 and BLA activ ctr 2.
`O=C(CCC(=O)c1cccs1)Nc1ccc(F)c(F)c1F` gave Rev-RRE block 11, GALR2 agonist 0, GALR2 antag -15, S1P2 antag -5 and S1P2 agonist -5.
COC(=O)C1C(O)=C(C=NCC(C)N=CC2=C(O)C(C(=O)OC)C(C)(C)CC2=O)C(=O)CC1(C)C (stereo unspecified) was read as Rev-RRE block 4, GALR2 agonist 0, GALR2 antag 6, S1P2 antag 9 and S1P2 agonist -8.
Screening C=CCNc1ncnc2c1[nH]c1ccccc12 returned Rev-RRE block 3, GALR2 agonist -2, GALR2 antag 24, S1P2 antag -5 and S1P2 agonist -2.
For CSC1=NC2(CC(c3ccccc3)Oc3cc(O)ccc32)CC(C)(C)N1 (stereo unspecified) the results were Rev-RRE block -3, GALR2 agonist 20*, GALR2 antag -20, S1P2 antag -15, S1P2 agonist 1, GALR2 ag confirm 9.2* and BLA activ ctr 78*.
COc1ccc(-c2cn3ccc4ccccc4c3n2)cc1 was read as Rev-RRE block 0, GALR2 agonist 0, GALR2 antag 22, S1P2 antag 2 and S1P2 agonist -1.
For O=C(CNC(=O)C(c1ccccc1)c1ccccc1)OCC(=O)c1cccs1 the results were GALR2 agonist 0 and GALR2 antag -1.
CCN(C(=O)c1ccc(C(C)(C)C)cc1)c1nnc(Cn2nnc3ccccc32)s1 was read as Rev-RRE block 3, GALR2 agonist -2, GALR2 antag 17, S1P2 antag 87* and S1P2 agonist -10.
COc1ccccc1[C@@H]1C(c2cccc(Cl)c2)=NN(c2ccc(Br)cc2)[C@H]1C(=O)N1CCOC1=O was read as GALR2 agonist 18*, GALR2 antag -4, GALR2 ag confirm 23* and BLA activ ctr 46*.
COc1ccc(NC(=O)C(C)Sc2nnc3c4c(nc(-c5ccc(OC)cc5)n23)CC(C)(C)OC4)cc1 (stereo unspecified) was read as GALR2 agonist -1 and GALR2 antag 0.
CCOc1ccccc1NC(=O)CCCN1C(=S)NC(C)(C)CC1C (stereo unspecified) was read as GALR2 agonist -1 and GALR2 antag 2.
Cc1oc2c(C)c3oc(=O)c4c(c3cc2c1C)CCC4 was read as Rev-RRE block 4, GALR2 agonist 9, GALR2 antag -7, S1P2 antag -16, S1P2 agonist -6, GALR2 ag confirm -1 and BLA activ ctr -2.

Compound activity (PubChem BioAssay)
